Test results: ChEMBL document CHEMBL1123762, “Synthesis and antiviral evaluation of carbocyclic analogues of 2-amino-6-substituted-purine 3'-deoxyribofuranosides” (1987)
Converted amounts (≈) assume the structure as drawn. “And” between values parts separate entries of the source, which are not always exact repeats. Identical values can stand only once.

Legend:
Format in all cases: functional
[1] = tested on: unidentified influenza virus; assay: Antiviral activity against the influenza Ao/PR/8/34 virus strain
Summary of the method: (§1)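 Cytopathic effect (CPE) inhibition in cell monolayers. Host cells: HSV-1 strain 377 (TK+) and HSV-2 strain MS (TK+) in Vero cells; HSV-1 strain HF (TK−) in H.Ep.-2 cells; influenza A0/PR/8/34 in Madin-Darby canine kidney cells. MIC50 is the concentration giving 50% inhibition of virus-induced CPE. ara-A was run as the positive control in the HSV tests.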

[2] = tested on: unidentified influenza virus; assay: Antiviral activity is expressed as virus rating (VR) against the influenza Ao/PR/8/34 virus strain
Summary of the method: (§2)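 Virus rating (VR) from CPE inhibition in monolayers: HSV-1 377 and HSV-2 MS in Vero cells, HSV-1 HF in H.Ep.-2 cells, influenza A0/PR/8/34 in MDCK cells. A VR of 1.0 or more means definite, significant activity. A VR of 0.5–0.9 means marginal to moderate activity. A VR below 0.5 usually means no significant activity.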

[3] = tested on: Human alphaherpesvirus 1; assay: Antiviral activity is expressed as virus rating (VR) against the HSV-1 377 strain; summary of the method: as §2
[4] = tested on: Human alphaherpesvirus 1; assay: Antiviral activity is expressed as virus rating (VR) against the HSV-1 HF strain; summary of the method: as §2
[5] = tested on: Human alphaherpesvirus 1; assay: Antiviral activity against the HSV-1 HF strain from monolayers of human epidermoid carcinoma (H.Ep.-2) cells; summary of the method: as §1
[6] = tested on: Human alphaherpesvirus 1; assay: Antiviral activity against the HSV-1 377 strain from monolayers of vero cells; summary of the method: as §1
[7] = Ratio measured as the VR of C-3''-deoxyribofuranoside to the VR at a MIC of 3 ug/mL
[8] = Ratio measured as the VR of C-3''-deoxyribofuranoside to the VR at a MIC of 14 ug/mL
[9] = Ratio measured as the VR of C-3''-deoxyribofuranoside to the VR at a MIC of 54 ug/mL
[10] = Ratio measured as the VR of C-3''-deoxyribofuranoside to the VR at a MIC of 6 ug/mL
[11] = Ratio measured as the VR of C-3''-deoxyribofuranoside to the VR at a MIC of 34 ug/mL
[12] = Ratio measured as the VR of C-3''-deoxyribofuranoside to the VR at a MIC of 18 ug/mL
[13] = Ratio measured as the VR of C-3''-deoxyribofuranoside to the VR at a MIC of 56 ug/mL
[14] = Ratio measured as the VR of C-3''-deoxyribofuranoside to the VR at a MIC of 15 ug/mL

Row | Structure (SMILES) | MIC50 [1] [µg/mL] | VR [2] | VR [3] | VR [4] | MIC50 [5] [µg/mL] | further results
1 | Nc1nc(N)c2nnn(C3CC(CO)CC3O)c2n1 (configuration not stated) | 200 (≈ 754 µM) | 1.3 |  |  |  | 
2 | Nc1nc(O)c2ncn(C3CC(CO)CC3O)c2n1 (configuration not stated) | 260 (≈ 980 µM) | 1.3 | 2.6 and 3.1 and 1.9 | 0 |  | 
3 | Nc1nc(Cl)c2ncn([C@@H]3C[C@H](CO)C[C@H]3O)c2n1 | > 284 | 0.5 | 0.1 | 1.5 | 190 (≈ 670 µM) | 
4 | Nc1nc2c(ncn2COCCO)c(=O)[nH]1 [ACYCLOVIR] |  |  | 5.7 | 0 |  | MIC50 ([6]; Human alphaherpesvirus 1, read-out: MIC50): 3 µg/mL (≈ 13.3 µM); Ratio [7]: 0.33
5 | NC(=O)c1ncn([C@@H]2O[C@H](CO)[C@@H](O)[C@H]2O)n1 [RIBAVIRIN] |  | 2.6 and 2.9 |  |  |  | Ratio [8]: 0.45; Ratio [9]: 0.19
6 | Nc1ncnc2c1ncn2[C@@H]1O[C@H](CO)[C@@H](O)[C@@H]1O [VIDARABINE] |  |  | 2 and 2.1 | 2.4 | 6 (≈ 22.5 µM) | Ratio [10]: 0.63; Ratio [11]: 0.95; Ratio [12]: 1.5; MIC50 [6]: 15 µg/mL and 18 µg/mL and 34 µg/mL; Ratio [13]: 1.44; Ratio [14]: 1.3
